Assay results: ChEMBL document CHEMBL1275584, “Genetically engineered lipopeptide antibiotics related to A54145 and daptomycin with improved properties” (Antimicrob Agents Chemother, 2010)
In brackets after ≈: the same amount, converted by molar mass.

Legend:
Enterococcus faecalis [1] = assay: Antibacterial activity against daptomycin sensitive Enterococcus faecalis 201 by CLSI method; assay type: functional
In short: (§1)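 Broth MIC in Mueller-Hinton broth with 50 mg/liter CaCl2, run with or without 1% bovine pulmonary surfactant, following CLSI methods. Colonies came from frozen stocks streaked on sheep-blood tryptic soy agar (37°C, ~24 h). Incubation was at 37°C with rotation at 200 rpm. The ratio is MIC with surfactant divided by MIC without.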

Staphylococcus aureus [2] = assay: Antibacterial activity against daptomycin sensitive and methicillin susceptible Staphylococcus aureus 42 by CLSI method; assay type: functional
In short: (§2)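 MICs were determined by CLSI broth methods in Mueller-Hinton broth with 50 mg/liter CaCl2, with or without 1% bovine pulmonary surfactant. Inocula came from single colonies streaked from glycerol stocks onto blood agar and grown at 37°C for ~24 h. Cultures were incubated at 37°C with rotation at 200 rpm.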

Streptococcus pneumoniae [3] = assay: Antibacterial activity against daptomycin sensitive Streptococcus pneumoniae 402 by CLSI method; assay type: functional
In short: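 S. pneumoniae MIC in CaCl2-supplemented Mueller-Hinton broth (50 mg/liter) with 5% lysed horse blood, following CLSI methods. Colonies were grown on sheep-blood agar at 37°C under 5% CO2. Assay incubation was at 37°C under 5% CO2 without aeration.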

Staphylococcus aureus [4] = assay: Antibacterial activity against daptomycin resistant Staphylococcus aureus 1695 by CLSI method; assay type: functional; in short: as §2
Staphylococcus aureus [5] = assay: Antibacterial activity against methicillin resistant Staphylococcus aureus 1616 by CLSI method; assay type: functional; in short: as §2
Staphylococcus aureus [6] = assay: Ratio of MIC for Staphylococcus aureus 42 in presence of 1% bovine pulmonary surfactant to MIC for Staphylococcus aureus 42 in absence of 1% bovine pulmonary surfactant; assay type: functional; in short: as §1
Escherichia coli = assay: Antibacterial activity against imp4213 mutant Escherichia coli BAS849 by CLSI method; assay type: functional; in short: as §2
Enterococcus faecium [7] = assay: Antibacterial activity against daptomycin resistant Enterococcus faecium 384 by CLSI method; assay type: functional; in short: as §2
Staphylococcus aureus [8] = assay: Antibacterial activity against daptomycin sensitive and methicillin resistant Staphylococcus aureus MW2 by CLSI method; assay type: functional; in short: as §2
Staphylococcus aureus [9] = assay: Antibacterial activity against Staphylococcus aureus 42 in presence of 1% bovine pulmonary surfactant by CLSI method; assay type: functional; settings: Staphylococcus aureus, 42, Pulmonary surfactant; in short: as §1
Staphylococcus aureus [10] = assay: Antibacterial activity against daptomycin sensitive and methicillin resistant Staphylococcus aureus 399 by CLSI method; assay type: functional; in short: as §2
Enterococcus faecalis [11] = assay: Antibacterial activity against daptomycin resistant Enterococcus faecalis 312 by CLSI method; assay type: functional; in short: as §2
Staphylococcus aureus [12] = assay: Antibacterial activity against Staphylococcus aureus 42 in absence of 1% bovine pulmonary surfactant by CLSI method; assay type: functional; settings: Staphylococcus aureus, 42, Pulmonary surfactant; in short: as §1
Enterococcus faecium [13] = assay: Antibacterial activity against daptomycin sensitive Enterococcus faecium 14 by CLSI method; assay type: functional; in short: as §1
Streptococcus pneumoniae [14] = assay: Antibacterial activity against Streptococcus pneumoniae infected in CD1 mouse pneumonia model assessed as lung bacterial load at 12.5 mg/kg, sc administered at 1 and 4 hrs after bacterial challenge measured 24 hrs post infection (reference value: 2.69x10^8 CFU/ml); settings: route subcutaneous
Streptococcus pneumoniae [15] = assay: Antibacterial activity against Streptococcus pneumoniae infected in CD1 mouse pneumonia model assessed as lung bacterial load at 25 mg/kg, sc administered at 1 and 4 hrs after bacterial challenge measured 24 hrs post infection (reference value: 2.69x10^8 CFU/ml); settings: route subcutaneous
Streptococcus pneumoniae [16] = assay: Antibacterial activity against Streptococcus pneumoniae infected in CD1 mouse pneumonia model assessed as lung bacterial load at 6.25 mg/kg, sc administered at 1 and 4 hrs after bacterial challenge measured 24 hrs post infection (reference value: 2.69x10^8 CFU/ml); settings: route subcutaneous

CC[C@H](C)[C@@H]1NC(=O)[C@H]([C@H](C)CC(=O)O)NC(=O)[C@@H](CC(N)=O)NC(=O)CNC(=O)[C@@H]([C@H](OC)C(=O)O)NC(=O)[C@@H](CO)NC(=O)[C@H](CC(=O)O)NC(=O)[C@H](C)NC(=O)CN(C)C(=O)[C@@H](NC(=O)[C@@H](NC(=O)[C@@H](CCC(=O)O)NC(=O)[C@H](Cc2c[nH]c3ccccc23)NC(=O)CCCCCCCC(C)C)[C@H](O)C(N)=O)[C@H](C)OC1=O
MIC (Enterococcus faecalis [1]): 4 µg/mL (≈ 2.45 µM) | MIC (Staphylococcus aureus [2]): 1 µg/mL (≈ 0.613 µM) | MIC (Streptococcus pneumoniae [3]): 0.25 µg/mL (≈ 0.153 µM) | MIC (Staphylococcus aureus [4]): 4 µg/mL (≈ 2.45 µM) | MIC (Staphylococcus aureus [5]): 8 µg/mL (≈ 4.9 µM) | Ratio (Staphylococcus aureus [6]): 16 | MIC (Escherichia coli): 16 µg/mL (≈ 9.81 µM) | MIC (Enterococcus faecium [7]): 32 µg/mL (≈ 19.6 µM) | MIC (Staphylococcus aureus [8]): 0.5 µg/mL (≈ 0.306 µM) | MIC (Staphylococcus aureus [9]): 16 µg/mL | MIC (Staphylococcus aureus [10]): 1 µg/mL (≈ 0.613 µM) | MIC (Enterococcus faecalis [11]): 128 µg/mL (≈ 78.4 µM) | MIC (Staphylococcus aureus [12]): 1 µg/mL (≈ 0.613 µM) | MIC (Enterococcus faecium [13]): 4 µg/mL (≈ 2.45 µM)

CCCCCCCCCC(=O)N[C@@H](Cc1c[nH]c2ccccc12)C(=O)N[C@H](CC(N)=O)C(=O)N[C@@H](CC(=O)O)C(=O)N[C@@H]1C(=O)NCC(=O)N[C@@H](CCCN)C(=O)N[C@@H](CC(=O)O)C(=O)N[C@H](C)C(=O)N[C@@H](CC(=O)O)C(=O)NCC(=O)N[C@H](CO)C(=O)N[C@@H]([C@H](C)CC(=O)O)C(=O)N[C@@H](CC(=O)c2ccccc2N)C(=O)O[C@@H]1C
MIC (Enterococcus faecalis [1]): 2 µg/mL (≈ 1.23 µM) | MIC (Staphylococcus aureus [2]): 1 µg/mL (≈ 0.617 µM) | MIC (Streptococcus pneumoniae [3]): 0.25 µg/mL (≈ 0.154 µM) | MIC (Staphylococcus aureus [4]): 4 µg/mL (≈ 2.47 µM) | MIC (Staphylococcus aureus [5]): 16 µg/mL (≈ 9.87 µM) | Ratio (Staphylococcus aureus [6]): 128 | MIC (Escherichia coli): 128 µg/mL (≈ 79 µM) | MIC (Enterococcus faecium [7]): 32 µg/mL (≈ 19.7 µM) | MIC (Staphylococcus aureus [8]): 1 µg/mL (≈ 0.617 µM) | MIC (Staphylococcus aureus [9]): 64 µg/mL | MIC (Staphylococcus aureus [10]): 0.5 µg/mL (≈ 0.309 µM) | MIC (Enterococcus faecalis [11]): 128 µg/mL (≈ 79 µM) | MIC (Staphylococcus aureus [12]): 0.5 µg/mL (≈ 0.309 µM) | MIC (Enterococcus faecium [13]): 2 µg/mL (≈ 1.23 µM)

CN[C@H](CC(C)C)C(=O)N[C@H]1C(=O)N[C@@H](CC(N)=O)C(=O)N[C@H]2C(=O)N[C@H]3C(=O)N[C@H](C(=O)N[C@H](C(=O)O)c4cc(O)cc(O)c4-c4cc3ccc4O)[C@H](O)c3ccc(c(Cl)c3)Oc3cc2cc(c3O[C@@H]2O[C@H](CO)[C@@H](O)[C@H](O)[C@H]2O[C@H]2C[C@](C)(N)[C@H](O)[C@H](C)O2)Oc2ccc(cc2Cl)[C@H]1O [VANCOMYCIN]
CFU/ml (Streptococcus pneumoniae [14]): 285000 | CFU/ml (Streptococcus pneumoniae [15]): 9 | CFU/ml (Streptococcus pneumoniae [16]): 1.81e+07
